Here are results for 29 molecules from ChEMBL document CHEMBL1142700, “Nonpolar and short side chain groups at C-11beta of estradiol result in antiestrogens” (J Med Chem, 2005).

Assay [1] relates to Ishikawa. The experiment in a line: Estrogenic potency measured as stimulation of alkaline phosphatase activity relative to E2 in human endometrialadenocarcinoma cells (Ishikawa). It counts as functional. A digest of the protocol:
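Ishikawa human endometrial adenocarcinoma cells grown in phenol red-free medium with charcoal-stripped bovine serum and steroid over at least 6 orders of magnitude for 3 days. Cells washed, freeze-thawed, then given 5 mM p-nitrophenyl phosphate at pH 9.8, with kinetic reading of p-nitrophenol at 405 nm. At least three experiments in duplicate; EC50 by curve fitting.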

The target of assay [2] is T1, Estrogen receptor (Homo sapiens) (UniProt P03372).
T1 sequence (whole entry): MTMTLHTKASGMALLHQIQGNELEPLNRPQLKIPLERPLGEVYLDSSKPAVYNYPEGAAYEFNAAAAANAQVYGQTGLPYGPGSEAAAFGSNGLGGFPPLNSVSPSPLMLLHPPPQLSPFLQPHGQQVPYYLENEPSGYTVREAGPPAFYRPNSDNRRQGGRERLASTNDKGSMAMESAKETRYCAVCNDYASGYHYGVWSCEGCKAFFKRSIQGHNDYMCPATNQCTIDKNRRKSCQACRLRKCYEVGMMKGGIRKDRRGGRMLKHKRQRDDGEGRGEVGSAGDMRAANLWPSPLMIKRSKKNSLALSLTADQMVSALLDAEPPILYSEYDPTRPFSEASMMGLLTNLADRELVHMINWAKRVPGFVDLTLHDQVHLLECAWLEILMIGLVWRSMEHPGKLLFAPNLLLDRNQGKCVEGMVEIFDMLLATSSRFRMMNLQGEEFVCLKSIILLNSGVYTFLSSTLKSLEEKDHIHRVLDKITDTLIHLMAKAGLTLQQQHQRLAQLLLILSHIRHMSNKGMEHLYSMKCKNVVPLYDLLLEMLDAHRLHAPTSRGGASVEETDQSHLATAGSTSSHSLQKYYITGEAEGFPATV
The experiment in a line: Inhibition of [3H]E2 binding to human Estrogen receptor-alpha ligand binding domain (LBD) expressed in Escherichia coli lysates. A digest of the protocol:
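Human ERα LBD (M250-V595) expressed in E. coli lysates, competed against [3H]E2 overnight at room temperature. Bound separated by dextran-coated charcoal. RBA = EC50 of E2 / EC50 of analogue × 100, from at least three experiments in duplicate.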

For assay [3], the system named is Ishikawa. The experiment in a line: Inhibitory constant against stimulation of alkaline phosphatase activity in Ishikawa cells; (agonist). The format is functional, cell-based, Homo sapiens.
For assay [4], the target named is Estrogen receptor beta (Homo sapiens) (UniProt Q92731). The experiment in a line: Inhibition of [3H]E2 binding to human Estrogen receptor-beta ligand binding domain (LBD) expressed in Escherichia coli lysates. In a few lines: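 Human ERβ LBD (M214-Q530) in E. coli lysates; overnight room-temperature competition with [3H]E2, charcoal separation of bound from free. RBA relative to E2 from EC50 ratio × 100, at least three duplicate experiments.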
Estrogen receptor beta (Homo sapiens), sequence (Q92731 whole entry, the tested form may be a part): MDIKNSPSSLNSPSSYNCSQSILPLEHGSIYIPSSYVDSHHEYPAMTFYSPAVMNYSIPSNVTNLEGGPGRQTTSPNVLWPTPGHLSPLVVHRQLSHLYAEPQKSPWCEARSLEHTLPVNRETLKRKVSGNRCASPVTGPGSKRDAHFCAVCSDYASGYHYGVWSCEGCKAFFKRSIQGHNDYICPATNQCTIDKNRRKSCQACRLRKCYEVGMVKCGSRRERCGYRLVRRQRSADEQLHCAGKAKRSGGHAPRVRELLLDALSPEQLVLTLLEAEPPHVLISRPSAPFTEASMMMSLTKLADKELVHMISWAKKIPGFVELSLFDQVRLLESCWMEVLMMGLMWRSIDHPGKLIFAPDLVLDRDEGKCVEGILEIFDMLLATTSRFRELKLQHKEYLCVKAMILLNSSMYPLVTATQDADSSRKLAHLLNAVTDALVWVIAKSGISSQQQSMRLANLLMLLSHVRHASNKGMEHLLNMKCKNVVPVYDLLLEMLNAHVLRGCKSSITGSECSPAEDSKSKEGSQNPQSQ

In assay [5] the target is Estrogen receptor (Rattus norvegicus) (UniProt P06211+Q62986). The experiment in a line: Relative binding affinity for estrogen receptor of rat uterine cytosol. The format is protein assay. A digest of the protocol: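 Cytosol from uteri of Sprague-Dawley rats taken 24 h after castration, homogenized in TEGDMo buffer (pH 7.4), spun at 105 000g. Incubated on ice overnight with 1 nM [3H]E2 and competitor at 10^-12 to 10^-6 M. Dextran-coated charcoal separation, counting. RBA = EC50 E2 / EC50 analogue × 100, at least three duplicate experiments.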

Assay [6] deals with Ishikawa. The experiment in a line: Inhibitory constant against stimulation of alkaline phosphatase activity in Ishikawa cells; mixed agonist/antagonist moderate activity. The format is functional, cell-based, Homo sapiens.
Assay [7] deals with Ishikawa. Description: Inhibitory constant against stimulation of alkaline phosphatase activity in Ishikawa cells. It counts as functional, cell-based, Homo sapiens.
In assay [8] the test system is Ishikawa. Description: Inhibitory constant against stimulation of alkaline phosphatase activity in Ishikawa cells; ag./ant. is mixed agonist/antagonist. It counts as functional, cell-based, Homo sapiens.
Assay [9] has as its system Ishikawa. The experiment in a line: Inhibitory constant against stimulation of alkaline phosphatase activity in Ishikawa cells; weak mixed agonist/antagonist. It counts as functional, cell-based, Homo sapiens.
Assay [10] has as its system Ishikawa. The experiment in a line: Inhibitory constant against stimulation of alkaline phosphatase activity in Ishikawa cells; not active. The format is functional, cell-based, Homo sapiens.
Assay [11] concerns Ishikawa. Description: Relative stimulatory activity in Ishikawa cells with respect to E2. The format is functional, Homo sapiens. A digest of the protocol:
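Ishikawa alkaline phosphatase induction: phenol red-free medium, charcoal-stripped bovine serum, 3-day exposure to steroid across at least 6 log units. Read kinetically at 405 nm with 5 mM p-nitrophenyl phosphate, pH 9.8. RSA = (1/EC50 analogue) / (1/EC50 E2) × 100, fitted in at least three duplicate experiments.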

Assay [12] concerns Ishikawa. The experiment in a line: Inhibitory constant of the compound against stimulationofalkaline phosphatase activity inIshikawa cells; weak mixed agonist/antagonist. It counts as functional, cell-based, Homo sapiens.
The subject of assay [13] is Ishikawa. The experiment in a line: Inhibitory constant against stimulation of alkaline phosphatase activity in Ishikawa cells; na is not active. The format is functional, cell-based, Homo sapiens.

In the case of `COC[C@H]1C[C@]2(C)C(O)CC[C@H]2[C@@H]2CCc3cc(O)ccc3[C@@H]12` (some centres undefined), the Relative stimulatory activity in the assay on Ishikawa [1] is given as 125%. The RBA in [2] came to 114%; in [4], 240%; in [5], 20%. The Ki (usually a measure of affinity in units of concentration, obtained from inhibition or displacement) in the assay on Ishikawa [3] was “Agonist”.
`COCC[C@H]1C[C@]2(C)[C@@H](O)CC[C@H]2C2CCc3cc(O)ccc3[C@H]21` (single isomer, unassigned): in the assay on Ishikawa [6], the Ki result is listed as “Partial agonist”. The RBA in assay [2] was found to be 67%; in [4], 90%; in assay [5], 25%.
On to `CCCCOC[C@H]1C[C@]2(C)[C@@H](O)CC[C@H]2[C@@H]2CCc3cc(O)ccc3[C@@H]12`, for which the RBA came out at 102% in [2], 268% in [4] and 44% in assay [5]. In the assay with Ishikawa [7], this molecule came in with a Ki of 0.1 nM.
As to `CC(C)OCC[C@H]1C[C@]2(C)[C@@H](O)CC[C@H]2C2CCc3cc(O)ccc3[C@H]21` (single isomer, unassigned), the figures for the RBA in [2], in assay [4] and in [5] were 45%, 32% and 15%, respectively. This molecule showed a Ki with Ishikawa [7] of 0.4 nM.
`C[C@]12C[C@H](CCCOCCF)[C@@H]3c4ccc(O)cc4CC[C@H]3[C@@H]1CC[C@@H]2O`: the figures for the RBA in assay [2], in [4] and in [5] were 96%, 140% and 47%, respectively. In the assay with Ishikawa [7], this molecule gave a Ki of 1.1 nM.
Take `CCC(=O)CC[C@H]1C[C@]2(C)[C@@H](O)CC[C@H]2[C@@H]2CCc3cc(O)ccc3[C@@H]12`: the affinity in the assay with Ishikawa [7] corresponds to a Ki of 16 nM. In [5], this molecule yielded an RBA of 3.7%.
As for `C[C@]12C[C@H](CCOCCF)[C@@H]3c4ccc(O)cc4CCC3[C@@H]1CC[C@@H]2O` (single isomer, unassigned), the RBA in [2] is 112%; in assay [4], 34%; in assay [5], 16%. Besides, the Ki in the assay on Ishikawa [7] was found to be 55 nM.
Consider `CCCOC(=O)C[C@H]1C[C@]2(C)[C@@H](O)CC[C@H]2C2CCc3cc(O)ccc3[C@H]21` (single isomer, unassigned), for which, in the assay on Ishikawa [7], the Ki was found to be 1 nM. This molecule returned an RBA in assay [5] of 38%.
Consider `CC(C)OCCC[C@H]1C[C@]2(C)[C@@H](O)CC[C@H]2[C@@H]2CCc3cc(O)ccc3[C@@H]12`, for which the results for the RBA in assay [2], in assay [4] and in [5] were 220%, 93% and 114%, respectively. The molecule further had a Ki in the assay on Ishikawa [7] of 0.2 nM.
Taken in the same sequence, the figures for `COCCC[C@H]1C[C@]2(C)[C@@H](O)CC[C@H]2[C@@H]2CCc3cc(O)ccc3[C@@H]12` were 159%, 111%, 34% and 0.3 nM.
As for `CCCOC[C@H]1C[C@]2(C)[C@@H](O)CC[C@H]2[C@@H]2CCc3cc(O)ccc3[C@@H]12`, the RBA amounted to 146% in assay [2], 125% in [4] and 43% in assay [5]. The molecule further gave a Ki in the assay with Ishikawa [7] of 0.3 nM.
For `CCCC(=O)C[C@H]1C[C@]2(C)[C@@H](O)CC[C@H]2C2CCc3cc(O)ccc3[C@H]21` (single isomer, unassigned), in the assay with Ishikawa [7], the affinity corresponds to a Ki of 3.1 nM. Also, in [5], the RBA was found to be 13%.
In the assay with Ishikawa [7], `CCOC(=S)C[C@H]1C[C@]2(C)[C@@H](O)CC[C@H]2C2CCc3cc(O)ccc3[C@H]21` (single isomer, unassigned) registered an inhibition constant Ki of 2.7 nM. Moreover, the RBA in assay [5] amounted to 10%.
On to `CCOC[C@H]1C[C@]2(C)[C@@H](O)CC[C@H]2[C@@H]2CCc3cc(O)ccc3[C@@H]12`, for which the Ki result with Ishikawa [8] is recorded as “Partial agonist”. The results for the RBA in assay [2], in assay [4] and in assay [5] were 70%, 73% and 28%, respectively.
For `CCOCC[C@H]1C[C@]2(C)[C@@H](O)CC[C@H]2C2CCc3cc(O)ccc3[C@H]21` (single isomer, unassigned), the RBA in assay [2] was determined as 49%; in assay [4], 40%; in assay [5], 31%. In the assay on Ishikawa [7], the Ki turned out to be 0.3 nM.
As for `CC(C)(C)COC(=O)C[C@H]1C[C@]2(C)[C@@H](O)CC[C@H]2C2CCc3cc(O)ccc3[C@H]21` (single isomer, unassigned), the Ki in the assay on Ishikawa [7] came to 5.2 nM. In assay [5], the RBA was 10%.
`CC(C)(C)OCC[C@H]1C[C@]2(C)[C@@H](O)CC[C@H]2C2CCc3cc(O)ccc3[C@H]21` (single isomer, unassigned): the RBA in assay [2] was 5%; in assay [4] it was 2%; in [5] it was 2.3%. In the assay with Ishikawa [7], the Ki turned out to be 20 nM.
For the molecule `C[C@]12C[C@H](COCCF)[C@@H]3c4ccc(O)cc4CC[C@H]3[C@@H]1CC[C@@H]2O`, the Ki entry in the assay with Ishikawa [9] was “Partial agonist”. Besides, the RBA in assay [2] worked out at 27%; in assay [4], 35%; in assay [5], 10%.
`CC(=O)CC[C@H]1C[C@]2(C)[C@@H](O)CC[C@H]2[C@@H]2CCc3cc(O)ccc3[C@@H]12`: the Ki entry in the assay on Ishikawa [10] is “Not Active”. For the same molecule, in [5], the RBA was 1%.
Turning to `CC(C)(C)OCCC[C@H]1C[C@]2(C)[C@@H](O)CC[C@H]2[C@@H]2CCc3cc(O)ccc3[C@@H]12`, the RBA was found to be 128% in assay [2], 82% in assay [4] and 81% in assay [5]. In the assay with Ishikawa [7], the inhibitory constant (Ki) turned out to be 0.09 nM.
On to `CCC(=O)C[C@H]1C[C@]2(C)[C@@H](O)CC[C@H]2C2CCc3cc(O)ccc3[C@H]21` (single isomer, unassigned), for which, in the assay with Ishikawa [11], the Stimulatory activity turned out to be 1.9%. In addition, the Ki entry with Ishikawa [9] was “Partial agonist”. The same molecule registered an RBA in assay [5] of 18%.
Consider `CNC(=O)CC[C@H]1C[C@]2(C)[C@@H](O)CC[C@H]2[C@@H]2CCc3cc(O)ccc3[C@@H]12`, for which the inhibition constant (Ki) entry in the assay with Ishikawa [9] is “Partial agonist”. In assay [5], this molecule gave an RBA of 0.6%.
With `CCNC(=O)C[C@H]1C[C@]2(C)[C@@H](O)CC[C@H]2C2CCc3cc(O)ccc3[C@H]21` (single isomer, unassigned), the Ki result in the assay on Ishikawa [12] is on record as “Partial agonist”. In addition, the RBA in [5] was 0.1%.
`CCNC(=O)CC[C@H]1C[C@]2(C)[C@@H](O)CC[C@H]2[C@@H]2CCc3cc(O)ccc3[C@@H]12`: the Ki entry with Ishikawa [9] is recorded as “Partial agonist”. In assay [5], this molecule displayed an RBA of 3.7%.
The molecule `CC(C)OC(=O)C[C@H]1C[C@]2(C)[C@@H](O)CC[C@H]2C2CCc3cc(O)ccc3[C@H]21` (single isomer, unassigned) displayed a Ki with Ishikawa [7] of 2.1 nM. In assay [5], this molecule yielded an RBA of 17%.
Turning to `CCOCCC[C@H]1C[C@]2(C)[C@@H](O)CC[C@H]2[C@@H]2CCc3cc(O)ccc3[C@@H]12`, the RBA came out at 87% in assay [2], 75% in assay [4] and 48% in assay [5]. For the same molecule, in the assay with Ishikawa [7], the affinity, expressed as Ki, was 0.3 nM.
Taken in the same sequence, the figures for `CCCOCC[C@H]1C[C@]2(C)[C@@H](O)CC[C@H]2C2CCc3cc(O)ccc3[C@H]21` (single isomer, unassigned) were 54%, 88%, 65% and 0.3 nM.
For the molecule `CCCC(=O)CC[C@H]1C[C@]2(C)[C@@H](O)CC[C@H]2[C@@H]2CCc3cc(O)ccc3[C@@H]12`, affinity in the assay on Ishikawa [7] was put at a Ki of 13 nM. This molecule displayed an RBA in [5] of 7.7%.
With `CCCCO[C@H]1C[C@]2(C)[C@@H](O)CC[C@H]2[C@@H]2CCc3cc(O)ccc3[C@H]21`, in the assay on Ishikawa [13], the Ki result is on record as “Not Active”. Besides, the RBA in assay [2] turned out to be 7.5%; in assay [4], 21%; in assay [5] it was 2.1%.
